Data as given in ChEMBL document CHEMBL1141603, “2-aryloxy-4-alkylaminopyridines: discovery of novel corticotropin-releasing factor 1 antagonists” (J Med Chem, 2008).
Converted amounts (≈) assume the structure as drawn. The source made the active and inactive calls. The rule behind the calls is not given here.

Key:
[1] = biological target: T1, Corticotropin-releasing factor receptor 1 (Rattus norvegicus, UniProt P35353); assay: (§1) Displacement of [125I]oCRF from rat CRF1 after 2 hrs by Betaplate scintillation counter
T1 sequence (P35353 whole entry): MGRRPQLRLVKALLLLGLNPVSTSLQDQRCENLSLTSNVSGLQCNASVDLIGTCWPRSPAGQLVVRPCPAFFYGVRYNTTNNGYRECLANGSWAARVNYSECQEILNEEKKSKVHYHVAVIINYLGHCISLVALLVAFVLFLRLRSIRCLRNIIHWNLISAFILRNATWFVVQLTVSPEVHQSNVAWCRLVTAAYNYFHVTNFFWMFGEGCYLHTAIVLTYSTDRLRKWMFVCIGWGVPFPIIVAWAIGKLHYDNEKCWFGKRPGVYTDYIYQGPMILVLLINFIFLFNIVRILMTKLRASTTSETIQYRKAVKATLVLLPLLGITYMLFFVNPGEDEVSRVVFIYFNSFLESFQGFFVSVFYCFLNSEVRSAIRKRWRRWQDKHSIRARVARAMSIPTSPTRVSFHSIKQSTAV

[2] = Cmax in fasted Beagle dog at 1.0 mg/kg, po; format: ADME, organism-based, Canis lupus familiaris; parameters: dose 1 mg/kg, route oral; conditions: in vivo
Summary of the method: (§2)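 Fasted beagles (fasted ~21 h, food ~3.5 h postdose) gavaged with drug suspended in 0.1% methyl cellulose pH 2. Jugular serum taken 0.25–24 h, GC-MS quantitation (LLOQ 1.0 ng/mL). Cmax and Tmax from observed profiles; F = (dose i.v.·AUC p.o.)/(dose p.o.·AUC i.v.), AUC by linear trapezoid with log-linear extrapolation.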

[3] = system: Rattus norvegicus; assay: Inhibition of CRF-induced startle response in Sprague-Dawley rat at 17.8 mg/kg, po; format: functional, organism-based; parameters: dose 17.8 mg/kg
Summary of the method: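 CRF 1 µg given icv to rats to enhance acoustic startle; compound dosed p.o. beforehand, with baseline startle also recorded.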

[4] = Oral bioavailability in fed Beagle dog at 1.0 mg/kg; format: ADME, organism-based, Canis lupus familiaris; conditions: in vivo
Summary of the method: (§3)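 Beagles fed one can of wet dog food 1 h before gavage of drug suspended in 0.1% methyl cellulose pH 2. Serum from jugular venipuncture at 0.25–24 h postdose, GC-MS analysis (LLOQ 1.0 ng/mL). Bioavailability = dose-normalized oral AUC(0–∞) over i.v. AUC(0–∞).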

[5] = Oral bioavailability in fasted Beagle dog at 1.0 mg/kg; format: ADME, organism-based, Canis lupus familiaris; conditions: in vivo; summary of the method: as §2
[6] = Tmax in fed Beagle dog at 1.0 mg/kg, po; format: ADME, organism-based, Canis lupus familiaris; parameters: dose 1 mg/kg, route oral; conditions: in vivo; summary of the method: as §3
[7] = Clearance in Beagle dog at 1.0 mg/kg, iv; format: ADME, organism-based, Canis lupus familiaris; parameters: dose 1 mg/kg, route intravenous; conditions: in vivo
Summary of the method: (§4)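 Four beagles (2 male, 2 female, 8–15 kg), 1.0 mg/kg into cephalic vein; fasted ~21 h predose, fed ~3.5 h postdose. Serum sampled from jugular at 0.083–24 h, assayed by GC-MS (LLOQ 1.0 ng/mL). Noncompartmental: linear trapezoid AUC/AUMC, kel from log-linear terminal slope, t1/2 = 0.693/kel, CL = dose/AUC, VDss = CL·AUMC/AUC, VDγ = CL/kel.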

[8] = biological target: T2, Corticotropin-releasing factor receptor 2 (Homo sapiens, UniProt Q13324); assay: Binding affinity for human CRF2 receptor; conditions: read-out: Ki app
T2 sequence (Q13324 whole entry): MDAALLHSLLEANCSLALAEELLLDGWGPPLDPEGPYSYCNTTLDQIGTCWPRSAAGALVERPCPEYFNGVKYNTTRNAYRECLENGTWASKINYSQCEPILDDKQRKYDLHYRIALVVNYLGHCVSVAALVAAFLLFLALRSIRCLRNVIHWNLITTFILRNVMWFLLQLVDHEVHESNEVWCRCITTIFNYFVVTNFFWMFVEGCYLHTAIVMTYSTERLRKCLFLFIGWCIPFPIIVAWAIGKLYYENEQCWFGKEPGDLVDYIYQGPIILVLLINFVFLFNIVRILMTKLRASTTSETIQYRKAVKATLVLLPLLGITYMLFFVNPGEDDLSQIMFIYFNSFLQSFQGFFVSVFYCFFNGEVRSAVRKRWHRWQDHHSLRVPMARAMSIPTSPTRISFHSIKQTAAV

[9] = Solubility at pH 7; format: physicochemical; conditions: buffer
[10] = Solubility at pH 2.4; format: physicochemical; conditions: buffer
[11] = biological target: T3, Corticotropin-releasing factor receptor 1 (Homo sapiens, UniProt P34998); assay: Antagonist activity at human CRF1 receptor assessed as oCRF-stimulated adenylate cyclase activity after 15 mins by liquid scintillation counting; format: functional; conditions: read-out: Ki app
T3 sequence (P34998 whole entry): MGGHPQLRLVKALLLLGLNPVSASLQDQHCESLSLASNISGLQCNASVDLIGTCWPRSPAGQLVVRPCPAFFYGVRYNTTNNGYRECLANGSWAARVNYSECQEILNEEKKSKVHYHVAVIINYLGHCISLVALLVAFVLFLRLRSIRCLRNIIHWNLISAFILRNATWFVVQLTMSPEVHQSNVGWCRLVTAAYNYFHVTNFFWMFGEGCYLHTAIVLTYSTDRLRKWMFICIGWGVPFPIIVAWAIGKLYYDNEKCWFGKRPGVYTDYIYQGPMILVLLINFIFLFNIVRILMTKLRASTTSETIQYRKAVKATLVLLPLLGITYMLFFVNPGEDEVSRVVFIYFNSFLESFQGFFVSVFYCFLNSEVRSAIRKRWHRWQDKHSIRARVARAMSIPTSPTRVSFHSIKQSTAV

[12] = Dissociation constant, pKa of the compound; format: physicochemical
[13] = Metabolic stability in human liver microsomes assessed as half life; format: ADME, Microsome
[14] = Cmax in fed Beagle dog at 1.0 mg/kg, po; format: ADME, organism-based, Canis lupus familiaris; parameters: dose 1 mg/kg, route oral; conditions: in vivo; summary of the method: as §3
[15] = Half life at terminal elimination phase in Beagle dog at 1.0 mg/kg, iv; format: ADME, organism-based, Canis lupus familiaris; parameters: dose 1 mg/kg, route intravenous; conditions: in vivo; summary of the method: as §4
[16] = system: Rattus norvegicus; assay: Inhibition of fear-potentiated startle response in Sprague-Dawley rat at 0.32 to 3.2 mg/kg, po; format: functional; parameters: scale not given: the % may be the effect or the level left; conditions: dose mg/kg 0.32-3.2
[17] = system: Rattus norvegicus; assay: Inhibition of CRF-induced exitation of locus coerulus neurons in iv dosed Sprague-Dawley rat; format: functional; conditions: read-out: ID50 (the source's name)
[18] = Tmax in fasted Beagle dog at 1.0 mg/kg, po; format: ADME, organism-based, Canis lupus familiaris; parameters: dose 1 mg/kg, route oral; conditions: in vivo; summary of the method: as §2
[19] = biological target: T1, Corticotropin-releasing factor receptor 1; assay: Antagonist activity at CRF1 receptor in rat cortical membrane assessed as oCRF-stimulated adenylate cyclase activity after 15 mins by liquid scintillation; format: functional, cell membranes; conditions: read-out: Ki app
[20] = system: Rattus norvegicus; assay: Inhibition of fear-potentiated startle response in Sprague-Dawley rat at 10 mg/kg, po; format: functional, organism-based; parameters: dose 10 mg/kg
[21] = Volume of distribution at steady state in Beagle dog at 1.0 mg/kg, iv; format: ADME, organism-based, Canis lupus familiaris; parameters: dose 1 mg/kg, route intravenous; conditions: in vivo, read-out: Vdss; summary of the method: as §4
[22] = species on record: Rattus norvegicus; assay: Inhibition of CRF-induced […] of HPA axis in Sprague-Dawley rat assessed as increase in ACTH levels by radioimmunoassay; format: functional; conditions: read-out: MED
Summary of the method: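 Oral pretreatment in rats, N = 10 per group, then i.v. CRF 4 µg/kg; plasma ACTH measured. Minimum effective dose versus CRF alone by one-way ANOVA with Dunnett's post hoc test, p < 0.05.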

[23] = Volume of distribution at terminal elimination phase in Beagle dog at 1.0 mg/kg, iv; format: ADME, organism-based, Canis lupus familiaris; parameters: dose 1 mg/kg, route intravenous; conditions: in vivo; summary of the method: as §4
[24] = system: Rattus norvegicus; assay: Ex vivo displacement of [125I]oCRF from CRF1 receptor in Sprague-Dawley rat pituitary at 3.2 mg/kg, po after 2 hrs by Betaplate scintillation counter; format: functional
Summary of the method: (§5)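 Male Sprague–Dawley rats (200–300 g) dosed orally 3.2 mg/kg; killed usually 1 h later, brain and pituitary frozen. Tissue at 25 mg wet wt/mL in PIPES pH 7.0 buffer with MgCl2, EGTA, bacitracin, aprotinin, incubated with 40 pM 125I-oCRF 2 h at room temperature; nonspecific with 1 µM rat/human CRF. Pellets centrifuged, rinsed, filtered, scintillation counted.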

[25] = system: Rattus norvegicus; assay: Ex vivo displacement of [125I]oCRF from CRF1 receptor in Sprague-Dawley rat brain cortex at 3.2 mg/kg, po after 2 hrs by Betaplate scintillation counter; format: functional; summary of the method: as §5
[26] = Oral bioavailability in fed Beagle dog at 5.0 mg/kg; format: ADME, organism-based, Canis lupus familiaris; conditions: in vivo; summary of the method: as §3
[27] = Cmax in fasted Beagle dog at 5.0 mg/kg, po; format: ADME, organism-based, Canis lupus familiaris; parameters: dose 5 mg/kg, route oral; conditions: in vivo; summary of the method: as §2
[28] = Tmax in fasted Beagle dog at 5.0 mg/kg, po; format: ADME, organism-based, Canis lupus familiaris; parameters: dose 5 mg/kg, route oral; conditions: in vivo; summary of the method: as §2
[29] = Tmax in fed Beagle dog at 5.0 mg/kg, po; format: ADME, organism-based, Canis lupus familiaris; parameters: dose 5 mg/kg, route oral; conditions: in vivo; summary of the method: as §3
[30] = Cmax in fed Beagle dog at 5.0 mg/kg, po; format: ADME, organism-based, Canis lupus familiaris; parameters: dose 5 mg/kg, route oral; conditions: in vivo; summary of the method: as §3
[31] = Oral bioavailability in fasted Beagle dog at 5.0 mg/kg; format: ADME, organism-based, Canis lupus familiaris; conditions: in vivo; summary of the method: as §2
[32] = Intrinsic clearance in human liver microsomes; format: ADME, Microsome
[33] = biological target: T4, Corticotropin-releasing factor receptor 1 (Rattus norvegicus) (UniProt P35353); assay: as §1
T4 sequence (whole entry): T1 sequence (P35353 whole entry)

[34] = Solubility at pH 2; format: physicochemical; conditions: buffer
[35] = Fraction unbound ligand in human serum; format: ADME, cell-free

## CCC(CC)Oc1cc(C)nc(Nc2c(C)cc(C)cc2C)c1C
[1]
  IC50: 3.7 nM

## CCC(CC)Nc1cc(C)nc(Oc2c(C)cc(C)cc2C)c1C
[2]
  Cmax: 46.2 ng/mL
[3]
  Activity: Active
[4]
  bioavailability: 64%
[5]
  bioavailability: 22%
[6]
  Tmax: 2 h
[7]
  clearance: 17 mL/min/kg
[8]
  Ki: > 10000 nM
[9]
  solubility: 0.1 µg/mL (≈ 0.000306 mM)
[10]
  solubility: 5400 µg/mL (≈ 16.5 mM)
[11]
  Ki: 12 nM
[1]
  IC50: 5.1 nM
[12]
  pKa: 6.9
[13]
  half-life: 0.633 h
[14]
  Cmax: 131 ng/mL
[15]
  half-life: 8.8 h
[16]
  Activity: 62%
[17]
  ED50: < 0.01 mg/kg
[18]
  Tmax: 1.8 h
[19]
  Ki: 12 nM
[20]
  Activity: Active
[21]
  Vd: 5.3 L/kg
[22]
  minimal effective dose: 10 mg/kg
[23]
  Vd: 12 L/kg
[24]
  inhibition in vivo at 3.2 mg/kg: 49%
[25]
  inhibition in vivo at 3.2 mg/kg: 81%

## CCC(CC)Oc1cc(C)nc(Oc2c(C)cc(C)cc2C)c1C
[26]
  bioavailability: 37%
[27]
  Cmax: 187 ng/mL
[28]
  Tmax: 1.5 h
[29]
  Tmax: 1.9 h
[7]
  clearance: 4.1 mL/min/kg
[30]
  Cmax: 1740 ng/mL
[1]
  IC50: 6.8 nM
[15]
  half-life: 8.3 h
[31]
  bioavailability: 3.6%
[21]
  Vd: 1.1 L/kg
[23]
  Vd: 3.1 L/kg
[24]
  inhibition in vivo at 3.2 mg/kg: 72%
[25]
  inhibition in vivo at 3.2 mg/kg: 75%

## CC[C@@H](CO)Nc1cc(C)nc(Oc2c(C)cc(Cl)cc2C)c1C(=O)OC
[1]
  IC50: 6.4 nM
[32]
  microsomal CLint: 47 µL/min/mg
[24]
  inhibition in vivo at 3.2 mg/kg: 86%
[25]
  inhibition in vivo at 3.2 mg/kg: 111%

## CCC(CC)Nc1cc(C)nc(Oc2c(C)cc(Br)cc2C)c1C
[1]
  IC50: 5.6 nM
[24]
  inhibition in vivo at 3.2 mg/kg: 81%
[25]
  inhibition in vivo at 3.2 mg/kg: 86%

## CCC(CC)Oc1cc(C)nc(Nc2c(C)cc(C)cc2C)c1C(=O)O
[33]
  Activity: inactive

## CCC(CC)Oc1cc(C)nc(Oc2c(C)cc(C)cc2C)c1C.CS(=O)(=O)O
[9]
  solubility: 0.2 µg/mL
[12]
  pKa: 3.6
[34]
  solubility: 3 µg/mL

## CCC(CC)Nc1cc(C)nc(Oc2c(C)cc(Cl)cc2C)c1C
[1]
  IC50: 7.2 nM
[13]
  half-life: 0.5 h
[24]
  inhibition in vivo at 3.2 mg/kg: 72%
[25]
  inhibition in vivo at 3.2 mg/kg: 79%

## CCC(CC)Nc1cc(C)nc(Nc2c(C)cc(C)cc2C)c1C
[1]
  IC50: 750 nM
[12]
  pKa: 9.3

## CC[C@@H](CO)Nc1cc(C)nc(Oc2c(C)cc(Cl)cc2C)c1C(=O)NC
[1]
  IC50: 31 nM
[24]
  inhibition in vivo at 3.2 mg/kg: 63%
[35]
  fraction unbound: 0.045
[25]
  inhibition in vivo at 3.2 mg/kg: 86%
